Test results taken from ChEMBL document CHEMBL1137725, “11C-labelled PIB analogues as potential tracer agents for in vivo imaging of amyloid beta in Alzheimer's disease” (Eur J Med Chem, 2009).
Calls of active or inactive are those of the source. The calls are words filed in the database; no cut-off is given here.

Tests used:
Blood [1] = assay: Biodistribution in NMRI mouse blood at 37 MBq/mL, iv after 2 mins postinjection by gamma counting; format: ADME, organism-based; details: in vivo
Method in brief: (§1)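 Normal mice given the 11C tracer i.v.; killed by decapitation at 2 or 60 min p.i. (n = 4 per time point). Blood collected in tared tube and weighed; organs dissected and weighed, then gamma-counted. Counts background-corrected and expressed as %ID per organ or %ID/g tissue.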

Blood [2] = assay: Biodistribution in NMRI mouse blood at 37 MBq/mL, iv after 60 mins postinjection by gamma counting; format: ADME, organism-based; details: in vivo, 1 h; method in brief: as §1
Kidney [3] = assay: Biodistribution in NMRI mouse kidney at 37 MBq/mL, iv after 2 mins postinjection assessed per gram of tissue by gamma counting; format: ADME, organism-based; details: in vivo; method in brief: as §1
Kidney [4] = assay: Biodistribution in NMRI mouse kidney at 37 MBq/mL, iv after 60 mins postinjection assessed per gram of tissue by gamma counting; format: ADME, organism-based; details: in vivo, 1 h; method in brief: as §1
Liver [5] = assay: Biodistribution in NMRI mouse liver at 37 MBq/mL, iv after 2 mins postinjection assessed per gram of tissue by gamma counting; format: ADME, organism-based; details: in vivo; method in brief: as §1
Liver [6] = assay: Biodistribution in NMRI mouse liver at 37 MBq/mL, iv after 60 mins postinjection assessed per gram of tissue by gamma counting; format: ADME, organism-based; details: in vivo, 1 h; method in brief: as §1
[7] = Biodistribution in NMRI mouse cerebrum at 37 MBq/mL, iv after 2 mins postinjection assessed per gram of tissue by gamma counting; format: ADME, organism-based; details: in vivo; method in brief: as §1
[8] = Biodistribution in NMRI mouse cerebrum at 37 MBq/mL, iv after 60 mins postinjection assessed per gram of tissue by gamma counting; format: ADME, organism-based; details: in vivo, 1 h; method in brief: as §1
Cerebellum [9] = assay: Biodistribution in NMRI mouse cerebellum at 37 MBq/mL, iv after 2 mins postinjection assessed per gram of tissue by gamma counting; format: ADME, organism-based; details: in vivo; method in brief: as §1
Cerebellum [10] = assay: Biodistribution in NMRI mouse cerebellum at 37 MBq/mL, iv after 60 mins postinjection assessed per gram of tissue by gamma counting; format: ADME, organism-based; details: in vivo, 1 h; method in brief: as §1
Blood [11] = assay: Biodistribution in NMRI mouse blood at 37 MBq/mL, iv after 2 mins postinjection assessed per gram of tissue by gamma counting; format: ADME, organism-based; details: in vivo; method in brief: as §1
Blood [12] = assay: Biodistribution in NMRI mouse blood at 37 MBq/mL, iv after 60 mins postinjection assessed per gram of tissue by gamma counting; format: ADME, organism-based; details: in vivo, 1 h; method in brief: as §1
Blood [13] = assay: Blood clearance in NMRI mouse assessed ratio of %ID in blood after 2 mins to %ID in blood after 60 mins at 37 MBq/mL, iv; format: ADME, tissue-based
Method in brief: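 Normal mice given i.v. 11C tracer; blood collected at 2 and 60 min p.i. (n = 4 per time point), weighed and gamma-counted. Clearance expressed as the ratio of %ID/g blood at 2 min to %ID/g blood at 60 min.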

[14] = Partition coefficient, log P in Octanol and 0.025 M phosphate buffer at pH7.4 by gamma counter; format: physicochemical; details: octanol/0.025 M phosphate buffer, pH 7.4
Method in brief: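 HPLC-purified 11C tracer added to 1-octanol and 2 ml 0.025 M phosphate buffer pH 7.4. Vortexed 3 min at room temperature, centrifuged 2700 g for 10 min. Aliquots of each phase weighed and gamma-counted; P = (cpm/ml octanol)/(cpm/ml buffer). Triplicate.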

[15] = Biodistribution in NMRI mouse urine at 37 MBq/mL, iv after 2 mins postinjection by gamma counting; format: ADME, organism-based; details: in vivo; method in brief: as §1
[16] = Biodistribution in NMRI mouse urine at 37 MBq/mL, iv after 60 mins postinjection by gamma counting; format: ADME, organism-based; details: in vivo, 1 h; method in brief: as §1
Kidney [17] = assay: Biodistribution in NMRI mouse kidney at 37 MBq/mL, iv after 2 mins postinjection by gamma counting; format: ADME, organism-based; details: in vivo; method in brief: as §1
Kidney [18] = assay: Biodistribution in NMRI mouse kidney at 37 MBq/mL, iv after 60 mins postinjection by gamma counting; format: ADME, organism-based; details: in vivo, 1 h; method in brief: as §1
Liver [19] = assay: Biodistribution in NMRI mouse liver at 37 MBq/mL, iv after 2 mins postinjection by gamma counting; format: ADME, organism-based; details: in vivo; method in brief: as §1
Liver [20] = assay: Biodistribution in NMRI mouse liver at 37 MBq/mL, iv after 60 mins postinjection by gamma counting; format: ADME, organism-based; details: in vivo, 1 h; method in brief: as §1
Intestine [21] = assay: Biodistribution in NMRI mouse intestine at 37 MBq/mL, iv after 2 mins postinjection by gamma counting; format: ADME, organism-based; details: in vivo; method in brief: as §1
Intestine [22] = assay: Biodistribution in NMRI mouse intestine at 37 MBq/mL, iv after 60 mins postinjection by gamma counting; format: ADME, organism-based; details: in vivo, 1 h; method in brief: as §1
[23] = Biodistribution in NMRI mouse cerebrum at 37 MBq/mL, iv after 2 mins postinjection by gamma counting; format: ADME, organism-based; details: in vivo; method in brief: as §1
[24] = Biodistribution in NMRI mouse cerebrum at 37 MBq/mL, iv after 60 mins postinjection by gamma counting; format: ADME, organism-based; details: in vivo, 1 h; method in brief: as §1
Cerebellum [25] = assay: Biodistribution in NMRI mouse cerebellum at 37 MBq/mL, iv after 2 mins postinjection by gamma counting; format: ADME, organism-based; details: in vivo; method in brief: as §1
Cerebellum [26] = assay: Biodistribution in NMRI mouse cerebellum at 37 MBq/mL, iv after 60 mins postinjection by gamma counting; format: ADME, organism-based; details: in vivo, 1 h; method in brief: as §1
[27] = target: T1, Amyloid-beta precursor protein (Homo sapiens, UniProt P05067); assay: Displacement of [125I]IMPY from beta-amyloid plaques in brain homogenate of patient with Alzheimer's disease by gamma counting; format: tissue-based
T1 sequence (P05067 whole entry): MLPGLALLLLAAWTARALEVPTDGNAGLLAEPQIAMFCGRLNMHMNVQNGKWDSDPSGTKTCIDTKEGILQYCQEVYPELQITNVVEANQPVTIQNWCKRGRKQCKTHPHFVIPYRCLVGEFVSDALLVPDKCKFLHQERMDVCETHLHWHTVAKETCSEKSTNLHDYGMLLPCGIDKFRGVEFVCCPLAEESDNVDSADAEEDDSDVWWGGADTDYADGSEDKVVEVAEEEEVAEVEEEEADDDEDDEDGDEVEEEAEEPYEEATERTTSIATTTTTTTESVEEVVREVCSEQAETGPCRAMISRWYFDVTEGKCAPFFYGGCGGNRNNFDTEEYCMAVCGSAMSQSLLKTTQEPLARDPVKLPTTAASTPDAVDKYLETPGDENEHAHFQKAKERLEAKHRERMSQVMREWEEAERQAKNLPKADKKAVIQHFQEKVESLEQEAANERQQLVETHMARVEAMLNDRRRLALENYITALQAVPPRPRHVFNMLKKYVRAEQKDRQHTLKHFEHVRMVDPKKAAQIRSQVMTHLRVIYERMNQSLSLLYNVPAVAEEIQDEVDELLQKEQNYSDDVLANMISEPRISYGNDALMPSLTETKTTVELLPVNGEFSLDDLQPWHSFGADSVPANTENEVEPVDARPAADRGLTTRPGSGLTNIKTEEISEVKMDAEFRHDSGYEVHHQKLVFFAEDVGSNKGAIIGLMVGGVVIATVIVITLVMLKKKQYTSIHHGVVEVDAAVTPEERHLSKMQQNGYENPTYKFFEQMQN
Method in brief: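 Gray-matter homogenates of post-mortem AD cortex in PBS pH 7.4, about 100 mg wet tissue/ml. Incubated 2 h at 37 °C, then GF/B vacuum filtration, two PBS washes, gamma counting. Ki from non-linear regression using Ki = IC50/(1+L/Kd).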

[28] = target: T1, Amyloid-beta precursor protein; assay: Binding affinity to beta-amyloid plaques in subiculum of transgenic mouse overexpressing human APP at 1 uM by fluorescence microscopy; format: tissue-based
Method in brief: (§2)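 Paraffin 8 µm sagittal sections of transgenic APP (London mutation) mouse brain or post-mortem human AD brain; xylol and graded-ethanol deparaffinization, then 1 h incubation with cold compound; tap-water rinse, Mowiol-DABCO mounting. Fluorescence microscopy with UV filter set (excitation 355–425 nm, emission 470 nm longpass). Neighbouring sections immunostained with pan Aβ or AβN25 antibody to check co-localization.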

[29] = target: T1, Amyloid-beta precursor protein; assay: Binding affinity to beta-amyloid plaques in cortex of patient with Alzheimer's disease at 1 uM by fluorescence microscopy; method in brief: as §2
[30] = target: T1, Amyloid-beta precursor protein; assay: Binding affinity to vascular beta-amyloid plaques in vibratome section of transgenic mouse cortex overexpressing human APP at 1 uM by fluorescence microscopy
Method in brief: (§3)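 Vibratome sections of transgenic APP (London mutation) mouse brain cortex incubated with cold compound. Fluorescence microscopy with UV filter set (excitation 355–425 nm, emission 470 nm longpass). For co-localization, one section was incubated first with AβN25 antibody and then with compound.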

[31] = target: T1, Amyloid-beta precursor protein; assay: Binding affinity to vascular beta-amyloid plaques in vibratome section of transgenic mouse overexpressing human APP at 0.1 uM by fluorescence microscopy; details: 1 uM, in the assay text read “at 1 uM” for “at 0.1 uM”; method in brief: as §3
[32] = target: T1, Amyloid-beta precursor protein; assay: Binding affinity to fibrillar beta-amyloid plaques in cortex of patient with Alzheimer's disease at 1 uM by fluorescence microscopy; method in brief: as §2
[33] = Biodistribution in NMRI mouse hepatobiliary system at 37 MBq/mL, iv after 60 mins postinjection by gamma counting; format: ADME, organism-based; details: in vivo, 1 h; method in brief: as §1
[34] = target: T1, Amyloid-beta precursor protein; assay: Binding affinity to core beta-amyloid plaques in vibratome section of transgenic mouse overexpressing human APP at 1 uM by fluorescence microscopy; method in brief: as §3

Drug uptake (Blood [1]) [%ID] | Drug uptake (Blood [2]) [%ID] | Drug uptake (Kidney [3]) [% ID/g] | Drug uptake (Kidney [4]) [% ID/g] | Drug uptake (Liver [5]) [% ID/g] | Drug uptake (Liver [6]) [% ID/g] | Drug uptake [7] [% ID/g] | Drug uptake [8] [% ID/g] | Drug uptake (Cerebellum [9]) [% ID/g] | Drug uptake (Cerebellum [10]) [% ID/g] | Drug uptake (Blood [11]) [% ID/g] | Drug uptake (Blood [12]) [% ID/g] | Drug uptake [15] [%ID] | Drug uptake [16] [%ID] | Drug uptake (Kidney [17]) [%ID] | Drug uptake (Kidney [18]) [%ID] | Drug uptake (Liver [19]) [%ID] | Drug uptake (Liver [20]) [%ID] | Drug uptake (Intestine [21]) [%ID] | Drug uptake (Intestine [22]) [%ID] | SMILES | further results
9.8 | 1.2 | 16.9 | 4.8 | 14.5 | 4 | 2.6 | 0.16 | 2.8 | 0.1 | 4.6 | 0.57 | 0.58 | 24.8 | 9 | 2.5 | 27.8 | 7.1 | 9.4 | 54.7 | [11CH3]Nc1ccc(-c2nc3cccc(O)c3s2)cc1 | Ratio (Blood [13]): 12; logD [14]: 2.45; Drug uptake [23]: 0.83 %ID; Drug uptake [24]: 0.05 %ID; Drug uptake (Cerebellum [25]): 0.22 %ID; Drug uptake (Cerebellum [26]): 0.01 %ID
7.9 | 2.7 | 19.9 | 9.1 | 7.9 | 5 | 3.6 | 0.6 | 1.6 | 0.3 | 3.1 | 1.1 | 0.2 | 24.4 | 10.3 | 4.8 | 15.6 | 9.8 | 12 | 42.5 | CNc1ccc(-c2nc3ccc(O)cc3s2)cc1 [PITTSBURGH COMPOUND B UNLABELLED] | Drug uptake [23]: 1.1 %ID; Drug uptake [24]: 0.2 %ID; Drug uptake (Cerebellum [25]): 0.2 %ID; Drug uptake (Cerebellum [26]): 0 %ID
 |  |  |  |  |  |  |  |  |  |  |  |  |  |  |  |  |  |  |  | CNc1ccc(-c2nc3cccc(O)c3s2)cc1 | Ki [27]: 11.2 nM; Activity [28]: Active; Activity [29]: Active; Activity [30]: Active; Activity [31]: Active; Activity [32]: Active
6 | 0.5 | 14.2 | 1.2 | 12.1 | 2.2 | 4.3 | 0.09 | 4.4 | 0.08 | 2.5 | 0.21 | 0.35 | 14.6 | 8.1 | 0.7 | 25.8 | 4.2 | 12.9 | 73.7 | [11CH3]Nc1ccc(-c2nc3cc(O)ccc3s2)cc1 | Drug uptake [33]: 78 %ID; logD [14]: 2.48; Drug uptake [23]: 1.3 %ID; Drug uptake [24]: 0.03 %ID; Drug uptake (Cerebellum [25]): 0.57 %ID; Drug uptake (Cerebellum [26]): 0.01 %ID
 |  |  |  |  |  |  |  |  |  |  |  |  |  |  |  |  |  |  |  | CNc1ccc(-c2nc3cc(O)ccc3s2)cc1 | Ki [27]: 11.5 nM; Activity [28]: Active; Activity [29]: Active; Activity [34]: Active; Activity [30]: Active; Activity [31]: Active; Activity [32]: Active
 |  |  |  |  |  |  |  |  |  |  |  |  |  |  |  |  |  |  |  | CNc1ccc(-c2nc3c(O)cccc3s2)cc1 | Ki [27]: 18.8 nM; Activity [28]: Active; Activity [29]: Active; Activity [32]: Active
13.8 | 2.3 | 19.4 | 1.2 | 11.1 | 3.7 | 3.8 | 0.3 | 2.7 | 0.6 | 6.5 | 1 | 0.2 | 22.7 | 10.6 | 0.6 | 21.2 | 6.4 | 12 | 52.3 | [11CH3]Nc1ccc(-c2nc3c(O)cccc3s2)cc1 | Ratio (Blood [13]): 6; Drug uptake [33]: 59 %ID; logD [14]: 3.18; Drug uptake [23]: 1.2 %ID; Drug uptake [24]: 0.1 %ID; Drug uptake (Cerebellum [25]): 0.2 %ID; Drug uptake (Cerebellum [26]): 0 %ID
